# Reference: ChEMBL document CHEMBL1149157, “Synthesis and structure-activity relationship of novel antitumoral platinum xanthate complexes” (J Med Chem, 2004)
# Key:
# Format in all cases: functional, cell-based, Homo sapiens
# Calu-6 [1] = experiment: Cytotoxic activity was determined in vitro in Calu-6 cell line culture at pH 7.4
# Method in brief: (§1)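 Plated at 2×10^6 cells/plate. After one day, medium was replaced with pH 7.4 medium (2.2 g NaHCO3/L) and equilibrated under 5% CO2. Cells got 2 h at 37°C, in quadruplicate, of a 1:2 series 50–0.8 µg/mL (acetone ≤5%), then drug-free pH 7.4 medium for 24–96 h until controls were confluent. Fixed with 3% formaldehyde, stained with 1% crystal violet, A550. IC50 from dose–response curves; mean of four assays ± SD.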
# Calu-6 [2] = experiment: Cytotoxic activity was determined in vitro in Calu-6 cell line culture at pH 6.8
# Method in brief: (§2)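 Seeded at 2×10^6 cells/plate. Next day, switched to pH 6.8 medium (1.3 g NaHCO3/L, serum acidified with 1 N HCl) and equilibrated in 5% CO2. Exposed for 2 h at 37°C in quadruplicate to 50–0.8 µg/mL (1:2 series; acetone ≤5%), then given drug-free pH 7.4 medium until controls were confluent. Read by formaldehyde fixation and crystal violet at 550 nm. IC50 from dose–response curves, mean of four assays ± SD.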
# KB [3] = experiment: Cytotoxic activity was determined in vitro in KB cell line culture at pH 7.4
# Method in brief: (§3)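 Using pH 7.4 medium (2.2 g NaHCO3/L) on cells plated a day earlier at 2×10^6/plate, with equilibration in 5% CO2. Compounds were applied for 2 h at 37°C in quadruplicate at 50–0.8 µg/mL (1:2; acetone ≤5%), followed by drug-free pH 7.4 medium until controls were confluent. Fixed and stained with crystal violet, dye eluted with ethanol/1% acetic acid, read at 550 nm. IC50 from curves, mean of four ± SD.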
# KB [4] = experiment: Cytotoxic activity was determined in vitro in KB cell line culture at pH 6.8
# Method in brief: (§4)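 Cells at 2×10^6/plate were moved the next day into pH 6.8 medium (1.3 g NaHCO3/L; serum given 1 N HCl; 30 min 5% CO2). Treated 2 h at 37°C, quadruplicate, 50–0.8 µg/mL in 1:2 steps (acetone ≤5%), then grown in drug-free pH 7.4 medium to control confluence. Crystal violet stain eluted with ethanol/1% acetic acid before A550. IC50 from curves, mean of four assays ± SD.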
# LXF-289 cell line [5] = experiment: Cytotoxic activity was determined in vitro in LXF-289 cell line culture at pH 6.8; method in brief: as §2
# LXF-289 cell line [6] = experiment: Cytotoxic activity was determined in vitro in LXF-289 cell line culture at pH 7.4; method in brief: as §1
# MCF7 [7] = experiment: Cytotoxic activity was determined in vitro in MCF-7 cell line culture at pH 6.8; method in brief: as §4
# SK-OV-3 [8] = experiment: Cytotoxic activity was determined in vitro in SK-OV-3 cell line culture at pH 6.8
# Method in brief: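 SK-OV-3 seeded at 1×10^6 cells/plate. Next day, placed in pH 6.8 medium (1.3 g NaHCO3/L, HCl-treated serum, 5% CO2). Given 2 h at 37°C, in quadruplicate, of 50–0.8 µg/mL (1:2; acetone ≤5%), then drug-free pH 7.4 medium until controls were confluent. Formaldehyde-fixed and crystal violet-stained, A550. IC50 from dose–response curves, mean of four assays ± SD.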
# SK-MEL-25 [9] = experiment: Cytotoxic activity was determined in vitro in SK-MEL-25 cell line culture at pH 6.8; method in brief: as §2
# SK-MEL-25 [10] = experiment: Cytotoxic activity was determined in vitro in SK-MEL-25 cell line culture at pH 7.4; method in brief: as §1
# MCF7 [11] = experiment: Cytotoxic activity was determined in vitro in MCF-7 cell line culture at pH 7.4; method in brief: as §3
# SK-OV-3 [12] = experiment: Cytotoxic activity was determined in vitro in SK-OV-3 cell line culture at pH 7.4
# Method in brief: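 With 1×10^6 cells/plate seeded, medium was changed the next day to pH 7.4 (2.2 g NaHCO3/L) under 5% CO2. Cells were exposed 2 h at 37°C in quadruplicate to a 1:2 series of 50–0.8 µg/mL (acetone ≤5%), then given drug-free pH 7.4 medium until controls were confluent. Crystal violet read at 550 nm after formaldehyde fixation. IC50 from curves; mean of four assays ± SD.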
Substance,IC50 (Calu-6 [1]),IC50 (Calu-6 [2]),IC50 (KB [3]),IC50 (KB [4]),IC50 (LXF-289 cell line [5]),IC50 (LXF-289 cell line [6]),IC50 (MCF7 [7]),IC50 (SK-OV-3 [8]),IC50 (SK-MEL-25 [9]),IC50 (SK-MEL-25 [10]),IC50 (MCF7 [11]),IC50 (SK-OV-3 [12])
"2,6-bis(3-methylbutoxy)-1,3,5,7-tetrathia-4-platinaspiro[3.3]heptane",21 µM,6 µM,19 µM,35 µM,23 µM,71 µM,23 µM,24 µM,20 µM,35 µM,40 µM,21 µM
"2,6-bis(cyclopentyloxy)-1,3,5,7-tetrathia-4-platinaspiro[3.3]heptane",5 µM,3 µM,24 µM,14 µM,37 µM,38 µM,5 µM,17 µM,5 µM,9 µM,10 µM,26 µM
"2,6-bis(pentan-3-yloxy)-1,3,5,7-tetrathia-4-platinaspiro[3.3]heptane",5 µM,3 µM,5 µM,4 µM,8 µM,10 µM,5 µM,8 µM,5 µM,9 µM,6 µM,5 µM
